Screening data deposited in PubChem by several laboratories.
CHT allo act: human CHT allosteric activation; Q9GZV3; CHT-expressing cells, membrane potential dye, choline EC20; hits give high values; LV-AA mutant CHT in HEK293 cells; B-score at 10 µM; hit rate 0.49% among 310,000; AID 488977;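 active = initial fluorescence not abnormally high and integrated response B-score, plate-corrected, over 3 SD above library mean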
CHT inh: human CHT choline transport inhibition. B-score at 10 µM. CHT-expressing cells, membrane potential dye, choline response; hits give low values. AID 488975. Q9GZV3. hit rate 0.86% among 310,000;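 active = B-score over 3 SD under the library average, and starting fluorescence ratio not unusually high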;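 note: choline stimulus applied at its EC90 after an EC20 pre-addition; B-score computed on integrated fluorescence ratio after choline addition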
procasp7 counter: counter-screen for procaspase-3 activators: activators of human procaspase-7; activation, % at 8.5 µM; hit rate 0.093% among 330,000; recombinant procaspase-7, Ac-DEVD-pNA absorbance 405 nm; D23A/D198A/D206A triple mutant, cannot self-cleave; scale: DMSO 0, 5 µM enzyme 100;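 active = percent activation above the screen-wide mean plus 3 SD, cut at about 25% in these data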
Target sequence (P55210 whole entry D23A/D198A/D206A): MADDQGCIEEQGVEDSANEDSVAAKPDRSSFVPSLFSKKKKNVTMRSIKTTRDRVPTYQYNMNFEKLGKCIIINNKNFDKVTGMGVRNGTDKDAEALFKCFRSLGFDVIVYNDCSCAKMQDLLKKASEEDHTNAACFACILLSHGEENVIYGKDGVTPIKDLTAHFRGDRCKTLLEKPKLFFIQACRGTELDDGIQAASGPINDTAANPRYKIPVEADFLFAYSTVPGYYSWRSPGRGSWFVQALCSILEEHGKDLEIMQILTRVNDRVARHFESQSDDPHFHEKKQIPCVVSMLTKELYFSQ
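System: Uncleavable procaspase-7 mutant enzyme; Amount: 2 µM procaspase-7 mutant as dispensed; Schedule: 1 h compound preincubation, 2 h substrate cleavage, 25 °C; Measured by: 405 nm absorbance of p-nitroaniline; Evaluation: percent activation from buffer-corrected 0–120 min absorbance change; Control set: low DMSO alone, high DMSO plus 5 µM PC-7.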
proCasp3 act: procaspase-3 (human) activation; P42574; recombinant procaspase-3 D3A, Ac-DEVD-pNA absorbance 405 nm; activation, % at 8.5 µM; hit rate 0.11% among 330,000; AID 463141;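 active = activation above the mean of all tested compounds plus 3 SD, cut at about 21% in these data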;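 note: 0% = DMSO alone and 100% = DMSO wells spiked with extra 5 µM PC-3 D3A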
Target sequence (P42574 whole entry D9A/D28A/D175A): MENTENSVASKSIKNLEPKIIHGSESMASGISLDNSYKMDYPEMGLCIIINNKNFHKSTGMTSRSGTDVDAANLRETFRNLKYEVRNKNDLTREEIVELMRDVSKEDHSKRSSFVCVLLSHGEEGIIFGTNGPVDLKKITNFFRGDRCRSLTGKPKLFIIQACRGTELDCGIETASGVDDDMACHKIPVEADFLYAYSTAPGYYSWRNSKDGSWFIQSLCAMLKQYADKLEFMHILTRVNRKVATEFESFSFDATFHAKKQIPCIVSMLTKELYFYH
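Technique: 405 nm absorbance of p-nitroaniline, reads at 0 and 120 min; Test system: Procaspase-3 D3A mutant; Incubation: 1 h enzyme-compound preincubation, then 2 h substrate reaction, 25 °C; Repeats: singlicate, each compound tested once; Benchmarks: low control DMSO wells, high control DMSO plus 5 µM PC-3 D3A.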
CHT act confirm: human CHT activation, confirmatory screen. CHT-expressing cells, membrane potential dye fluorescence (FDSS); % of choline EC20–EC90 response window; HEK293 expressing CHT LV-AA mutant; choline added at its EC20. shares compounds with CHT allo act. activation, % at 10 µM. AID 504833. hit rate 91% among 2,500;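 active = primary screen active, with duplicate mean activation above negative control mean plus 3 SD, cut at about 11% in these data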
HEK293 MP dye: counter-screen for CHT activators: effect in parental HEK293 cells; shares compounds with CHT allo act; membrane potential dye fluorescence (FDSS); measured after EC20 choline addition; ratio readout change at 10 µM, hits read low; hit rate 62% among 2,500; AID 623908;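 active = duplicate-averaged ratio beyond 3 SD from buffer wells, up or down, though filed actives are nearly all decreases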
Starred values were filed as active, the others as inactive; i = inactive; x = not tested or not shown. Hits are enriched below; roughly 1.3% of the tested compounds scored in any of these assays.

SMILES	CHT allo act	CHT inh	procasp7 counter	proCasp3 act	CHT act confirm	HEK293 MP dye
CCN1C(=NCC(C)C)N[C@@H](c2cccc(F)c2)C(C(=O)OC)=C1C	i	i	3.8	4.1	x	x
COc1ccc(-n2cc(-c3ccc(C)cc3)[n+]3c2SCC3)cc1	i	i	6.3	1.2	x	x
CC(C)(C)OC(=O)[C@H]1[C@H](c2ccc([N+](=O)[O-])cc2)C2(C(=O)c3ccccc3C2=O)C2c3ccccc3C=NN21 (stereo not given in full)	i	i	-1.0	-2.4	36.8*	i
COc1ccc(C)cc1NC(=O)CNc1ccccc1CN(C)C1CCCCC1	6.39*	i	5.0	7.1	21.7*	i
COc1ccc(Cl)cc1NC(=O)C1COc2ccccc2O1 (stereo not given)	i	i	1.3	-3.3	x	x
CCN(C(=O)CCS(=O)(=O)c1cccc2nonc12)c1ccc(F)cc1	i	i	7.6	2.5	x	x
COCCCNC(=O)/C(C#N)=C/c1c(N2CCN(C)CC2)nc2c(C)cccn2c1=O	6.86*	i	-2.7	-3.0	52.1*	-56*
Cc1cccc(COCC(Cc2ccccc2)N2CCN(C(=O)c3ccc(C(F)(F)F)cc3)CCC2=O)c1 (stereo not given)	i	i	-0.7	-2.0	34.8*	i
C=CCn1c(CCCNC(=O)C(C)(C)C)nc2ccccc21	i	i	2.7	4.7	x	x
CCOC(=O)N1CCC(n2c(SCC(=O)NCCc3ccc(S(N)(=O)=O)cc3)nc3ccccc3c2=O)CC1	14.8*	i	7.0	5.3	35.0*	-21.1*
Cc1ccc(CN2CCN(Cc3cn(C(C)C)c4ccccc34)CC2CCO)o1 (stereo not given)	i	i	1.1	3.4	x	x
Clc1ccc(CSc2ncccn2)cc1	i	i	-0.7	4.0	x	x
COCCn1cnnc1SCC(=O)Nc1ccc(N2CCCCC2)cc1	x	x	7.2	3.8	x	x
CCn1c(=O)cc(OCC(=O)NCCC(C)C)c2ccccc21	i	i	-0.5	-1.3	x	x
COc1cccc(C2CNC3(CCCC(C)C3)c3[nH]c4ccccc4c32)c1OC (stereo not given)	i	i	-1.6	-1.8	17.8*	i
CCN1C(=NCc2ccccc2)N[C@@H](c2ccccc2)[C@H](C(=O)OC)[C@H]1C	6.93*	i	-4.3	9.1	12.1*	i
Cc1ccccc1OCC(=O)NCCS(=O)(=O)N1CCN(c2ccc(F)cc2)CC1	i	i	1.2	0.8	x	x
COc1ccc(CNCCC(c2ccc(OC)cc2)c2ccccc2OC)cc1 (stereo not given)	7.83*	i	-1.0	-5.2	17.3*	i
Cc1cccc(NC(=O)CC2C(=O)NCCN2C(=O)Nc2ccc(Cl)cc2)c1 (stereo not given)	i	i	x	x	x	x
Cc1noc(C)c1C(=O)OCC(=O)Nc1cc(Cl)ccc1Oc1ccccc1	6.72*	i	12.1	3.5	28.1*	i
CC(NC(=O)CN(C)Cc1ccc(Br)cc1)c1ccccc1 (stereo not given)	7.97*	i	15.5	-2.9	16.6*	i
Cc1cccc(-c2cc3nc(C)cc(NCCCN(C)C)n3n2)c1	i	i	18.9	9.6	32.5*	-61.6*
O=C(CN1C(=O)NC2(CCCCCCC2)C1=O)NCc1ccc(Cl)cc1	x	x	9.5	4.4	x	x
Cc1cc(Oc2ccc3ccccc3c2)nc(SCC(=O)c2ccccc2)n1	8.01*	i	3.2	5.4	53.3*	i
COc1cccc(/C(C)=N/N=C(\C)c2cccc(OC)c2)c1	i	i	x	x	x	x
SMILES	CHT allo act	CHT inh	procasp7 counter	proCasp3 act	CHT act confirm	HEK293 MP dye
O=C(NC1CCCCC1)C(c1ccco1)N(Cc1cccnc1)C(=O)C1COc2ccccc2O1 (stereo not given)	i	i	4.8	2.6	13.0*	i
CCCNC(=O)c1ccc(COc2ccc(CCC)cc2OC)o1	i	i	-4.6	-1.5	x	x
Cc1nc2ccccc2c2oc(C(=O)NCCN3CCCCC3C)cc12 (stereo not given)	i	i	18.8	7.0	34.2*	i
CCCOc1c(OC)cccc1C1CC(=O)Nc2cc3c(cc21)OCCO3 (stereo not given)	i	i	-4.2	-1.9	9.6	i
FC(F)Sc1ccc(-n2cc(-c3ccccc3)[n+]3c2CCC3)cc1	i	i	5.0	2.1	21.2*	-39.8*
C=CC[n+]1c(-c2ccc(OC)c(OC)c2)csc1NNC(=O)Nc1ccccc1	i	i	-14.8	4.5	8.5	i
Cc1cnccc1CN(C)C(=O)CC1C(=O)NCCN1CC1CCCCC1 (stereo not given)	7.72*	i	2.4	5.5	0.3	i
O=C(OCC(=O)N(CCc1ccccc1)Cc1ccccc1)c1ccccc1O	6.52*	i	0.4	-7.2	38.1*	i
CC(C)(C)S(=O)(=O)/C(C#N)=N/Nc1ccc(S(N)(=O)=O)cc1	i	i	-2.3	-4.0	x	x
CSc1nnc(-c2ccccc2N=Cc2c(C)[nH]n(-c3ccc4ccccc4c3)c2=O)c(=O)[nH]1	8.33*	i	-2.7	-9.6	24.5*	i
Cc1ccc(C(C(=O)NC2CCCC2)N(Cc2ccco2)C(=O)CCC(=O)Nc2cc(C)on2)cc1 (stereo not given)	6.43*	i	17.0	-4.5	-0.8	i
COc1ccc(CNCCC(c2ccccc2)c2ccc(OC(C)C)cc2)cc1OC (stereo not given)	7.51*	i	2.0	4.3	8.2	i
Cc1nonc1CC(=O)NC1CCCc2c1cnn2-c1ccc(F)cc1F (stereo not given)	i	i	5.8	2.4	x	x
CCOC(=O)CC1C(=O)NCCN1C(=O)c1ccc(Cl)c(Cl)c1 (stereo not given)	i	i	11.9	3.0	x	x
CC(C)C(NC(=O)c1ccccc1)C(=O)N1CCCCCC1 (stereo not given)	i	i	0.8	-1.5	x	x
CN(Cc1cccc(F)c1)C(=O)C(c1ccccc1)c1ccccc1	6.46*	i	x	x	6.4	i
CN1CCN(c2ccc(Cl)cc2NC(=O)C2COc3ccccc3O2)CC1 (stereo not given)	i	i	1.0	-2.6	0.1	i
CCn1cc(C(=O)OC)c(=O)c2ccc(C)nc21	11.6*	i	0.3	-4.0	79.5*	-74.6*
CCOC(=O)c1cn2nc(N3CCCC3)ccc2n1	i	i	2.3	-6.5	35.2*	-37.6*
Cc1ccc(S(=O)(=O)NCC(=O)NNC(=O)c2ccccc2Cl)cc1C	x	x	-5.7	1.8	x	x
CCCn1c(SCc2nc(-c3cccs3)no2)nnc1-c1ccncc1	i	i	-0.4	3.9	x	x
N=C1C(c2ccc(Br)cc2)=C(O)C2CCc3ccccc3N12 (stereo not given)	12.9*	i	14.9	8.2	55.0*	-66.6*
COC(=O)c1sc(N2C(=O)C(O)=C(C(=O)c3ccc(C)o3)C2c2ccco2)nc1C (stereo not given)	i	i	-58.5	-10.4	x	x
CCCc1cc(=O)n2[nH]c(NC(=O)c3ccco3)nc2n1	i	i	5.5	3.3	x	x
